From ChEMBL document CHEMBL1275259, “In vitro antituberculosis activities of ACH-702, a novel isothiazoloquinolone, against quinolone-susceptible and quinolone-resistant isolates” (Antimicrob Agents Chemother, 2010)
Values after ≈ are worked out from the molar mass of the structure shown.

Key:
[1] = test system: Mycobacterium tuberculosis; assay: Antimicrobial activity against multidrug drug-resistant Mycobacterium tuberculosis isolate 20; format: functional
Procedure, shortened: (§1)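 Broth microdilution MIC in modified 7H10 broth (pH 6.6). Drugs dissolved in DMSO at 1 mg/ml, then serially diluted. Isolates grown 5 to 10 days at 37°C on a rotary shaker, diluted to 100 Klett units and frozen. Final inoculum about 6 × 10^4 CFU/ml (range 1.2 × 10^4 to 2.6 × 10^5). Duplicate wells, sealed, read after about 21 days at 37°C in ambient air.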

[2] = test system: Mycobacterium tuberculosis; assay: Antimicrobial activity against quinolone-resistant Mycobacterium tuberculosis isolate 10; format: functional; procedure, shortened: as §1
[3] = test system: Mycobacterium tuberculosis; assay: Antimicrobial activity against extensively drug-resistant Mycobacterium tuberculosis isolate 17; format: functional; procedure, shortened: as §1
[4] = test system: Mycobacterium tuberculosis; assay: Antimicrobial activity against quinolone-resistant Mycobacterium tuberculosis isolate 11; format: functional; procedure, shortened: as §1
[5] = test system: Mycobacterium tuberculosis; assay: Antimicrobial activity against extensively drug-resistant Mycobacterium tuberculosis isolate 18; format: functional; procedure, shortened: as §1
[6] = test system: Mycobacterium tuberculosis; assay: Antimicrobial activity against extensively drug-resistant Mycobacterium tuberculosis isolate 16; format: functional; procedure, shortened: as §1
[7] = test system: Mycobacterium tuberculosis; assay: Antimicrobial activity against multidrug-resistant Mycobacterium tuberculosis isolate 9; format: functional; procedure, shortened: as §1
[8] = test system: Mycobacterium tuberculosis; assay: Antimicrobial activity against quinolone-resistant Mycobacterium tuberculosis isolate 12; format: functional; procedure, shortened: as §1
[9] = test system: Mycobacterium tuberculosis; assay: Antimicrobial activity against isoniazid-resistant Mycobacterium tuberculosis isolate 15; format: functional; procedure, shortened: as §1
[10] = test system: Mycobacterium tuberculosis; assay: Antimicrobial activity against streptomycin-resistant Mycobacterium tuberculosis isolate 8; format: functional; procedure, shortened: as §1
[11] = test system: Mycobacterium tuberculosis; assay: Antimicrobial activity against multidrug-resistant Mycobacterium tuberculosis isolate 19; format: functional; procedure, shortened: as §1
DNA gyrase subunit A [12] = biological target: DNA gyrase subunit A (Mycobacterium tuberculosis, UniProt P9WG47, D94G); assay: Inhibition of DNA supercoiling activity of Mycobacterium tuberculosis DNA gyrase subunit A D94G mutant
DNA gyrase subunit A [13] = biological target: DNA gyrase subunit A (Mycobacterium tuberculosis, UniProt P9WG47, A90V); assay: Inhibition of DNA supercoiling activitysof Mycobacterium tuberculosis DNA gyrase subunit A A90V mutant

Row | Structure (SMILES) | MIC [1] [µg/mL] | MIC [2] [µg/mL] | MIC [3] [µg/mL] | MIC [4] [µg/mL] | MIC [5] [µg/mL] | MIC [6] [µg/mL] | MIC [7] [µg/mL] | MIC [8] [µg/mL] | MIC [9] [µg/mL] | MIC [10] [µg/mL] | MIC [11] [µg/mL] | IC50 (DNA gyrase subunit A [12]) [µM] | IC50 (DNA gyrase subunit A [13]) [µM]
1 | NNC(=O)c1ccncc1 [ISONIAZID] | 2 (≈ 14.6 µM) | 0.03 (≈ 0.219 µM) | 1 (≈ 7.29 µM) | 0.03 (≈ 0.219 µM) | 2 (≈ 14.6 µM) | 1 (≈ 7.29 µM) | 4 (≈ 29.2 µM) | 0.03 (≈ 0.219 µM) | > 8 | 0.125 (≈ 0.911 µM) | 2 (≈ 14.6 µM) |  | 
2 | COc1c(N2CCNC(C)C2)c(F)cc2c(=O)c(C(=O)O)cn(C3CC3)c12 (stereo unspecified) [GATIFLOXACIN] |  |  |  |  |  |  |  |  |  |  |  | 44 | 28
3 | COc1c(N2CC[C@@H](C(C)(C)N)C2)c(F)cc2c(=O)c3c(=O)[nH]sc3n(C3CC3)c12 | 0.03 (≈ 0.0694 µM) | 0.125 (≈ 0.289 µM) | 1 (≈ 2.31 µM) | 0.25 (≈ 0.578 µM) | 0.125 (≈ 0.289 µM) | 0.5 (≈ 1.16 µM) | 0.06 (≈ 0.139 µM) | 1 (≈ 2.31 µM) | 0.06 (≈ 0.139 µM) | 0.25 (≈ 0.578 µM) | 0.03 (≈ 0.0694 µM) | 7.9 | 4.6
4 | C[C@H]1COc2c(N3CCN(C)CC3)c(F)cc3c(=O)c(C(=O)O)cn1c23 [LEVOFLOXACIN] |  |  |  |  |  |  |  |  |  |  |  | > 300 | > 300
5 | COc1c(N2C[C@@H]3CCCN[C@@H]3C2)c(F)cc2c(=O)c(C(=O)O)cn(C3CC3)c12 [MOXIFLOXACIN] | 0.03 (≈ 0.0747 µM) | > 8 | 2 (≈ 4.98 µM) | 4 (≈ 9.96 µM) | 1 (≈ 2.49 µM) | 1 (≈ 2.49 µM) | 0.06 (≈ 0.149 µM) | 8 (≈ 19.9 µM) | 0.06 (≈ 0.149 µM) | 0.06 (≈ 0.149 µM) | 0.03 (≈ 0.0747 µM) |  | 
6 | CO[C@H]1/C=C/O[C@@]2(C)Oc3c(C)c(O)c4c(O)c(c(/C=N/N5CCN(C)CC5)c(O)c4c3C2=O)NC(=O)/C(C)=C\C=C\[C@H](C)[C@H](O)[C@@H](C)[C@@H](O)[C@@H](C)[C@H](OC(C)=O)[C@@H]1C [RIFAMPIN] | 16 (≈ 19.4 µM) | 0.004 (≈ 0.00486 µM) | 8 (≈ 9.72 µM) | 0.03 (≈ 0.0365 µM) | 8 (≈ 9.72 µM) | 8 (≈ 9.72 µM) | 64 (≈ 77.8 µM) | 0.004 (≈ 0.00486 µM) | 0.002 (≈ 0.00243 µM) | 0.008 (≈ 0.00972 µM) | 64 (≈ 77.8 µM) |  | 
7 | CN[C@@H]1[C@H](O[C@H]2[C@H](O[C@H]3[C@H](O)[C@@H](O)[C@H](N=C(N)N)[C@@H](O)[C@@H]3N=C(N)N)O[C@@H](C)[C@]2(O)C=O)O[C@@H](CO)[C@H](O)[C@H]1O [STREPTOMYCIN] |  |  |  |  |  |  | 32 (≈ 55 µM) |  |  |  |  |  | 
